Assay outcomes: PubChem, Sanford-Burnham Center for Chemical Genomics
In the library only some 1.5% were active in any assay of this set; here they are far more common.
TRAIL sens C8 – sensitizes caspase-8 expressing cells to TRAIL; NB7+C8 cells + TRAIL, ATPlite viability luminescence; inhibition (viability loss, TRAIL sensitization), % at 10 µM; 360,000 tested, 1% active; AID 624354;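 active = compounds causing at least 50% loss of cell viability in the single-dose screen, relative to plate controls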
FLuc stim CS – firefly luciferase counter-screen for stimulation assays. P08659. ATPlite luciferase biochemical, luminescence, 10 min; 0 = ATP-free wells, 1 = DMSO control. activation factor at 10 µM. 200,000 tested, under 10 active;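 active = luciferase activation factor, scaled between plate controls, of at least 2 with compound at 10 µM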
Target sequence (P08659 whole entry, looked up): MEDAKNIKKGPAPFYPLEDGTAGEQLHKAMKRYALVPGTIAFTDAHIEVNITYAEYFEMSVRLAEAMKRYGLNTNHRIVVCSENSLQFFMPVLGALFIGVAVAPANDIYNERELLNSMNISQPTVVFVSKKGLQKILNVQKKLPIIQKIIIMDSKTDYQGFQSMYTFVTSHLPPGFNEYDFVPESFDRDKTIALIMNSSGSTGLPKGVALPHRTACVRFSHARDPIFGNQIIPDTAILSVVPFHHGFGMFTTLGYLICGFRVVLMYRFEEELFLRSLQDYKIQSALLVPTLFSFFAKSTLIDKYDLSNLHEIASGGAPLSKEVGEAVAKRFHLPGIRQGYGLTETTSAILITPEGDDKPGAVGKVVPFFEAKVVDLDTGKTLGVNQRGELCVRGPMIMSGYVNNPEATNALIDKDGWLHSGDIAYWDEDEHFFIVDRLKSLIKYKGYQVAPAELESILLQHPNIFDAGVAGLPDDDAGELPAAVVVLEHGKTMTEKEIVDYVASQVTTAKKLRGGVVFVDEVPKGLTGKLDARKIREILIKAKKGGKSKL
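Assay system: Luciferase/luciferin detection reagent, cell-free biochemical luciferase assay / Also added: ATP substrate / Schedule: 10 min at ambient temperature / Measured by: luminescence measurement of luciferase light output / Benchmarks: low control with PBS replacing ATP, high control enzyme plus ATP without compound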
PPC-1+TRAIL kill – PPC-1 cancer cell killing with TRAIL present. AID 1443. cell killing (% activity), % at 4 µM or 5 µM. PPC-1 cells + TRAIL, ATPLite viability luminescence. 220,000 tested, 0.41% active;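 active = cell killing above 50% in the first pass at 4 µM, then a duplicate retest at 5 µM averaging 50% or more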
FLuc inhib CS – counter-screen for luciferase assay inhibitors: firefly luciferase inhibition; ATPLite firefly luciferase biochemical luminescence, 10 min; inhibition, % at 10 µM; 200,000 tested, 1.5% active; AID 1006;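 active = inhibition above about 50% when tested at 10 µM, limit read from the data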
PPC-1 tox – PPC-1 cell cytotoxicity; shares compounds with PPC-1+TRAIL kill; PPC-1 viability, ATPlite luminescence, overnight; cytotoxicity, % at 5 µM; 1,200 tested, 50% active;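 active = reconfirmed compounds whose average cytotoxicity reaches 50% or more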
Numbers stand for hits; n = inactive; x = no result shown.

SMILES	TRAIL sens C8	FLuc stim CS	PPC-1+TRAIL kill	FLuc inhib CS	PPC-1 tox
CCCCCN=Cc1c(C)[nH]n(-c2nc3ccccc3s2)c1=O	83.9	n	90.6	52.0	91.2
Cc1cc(C(=O)COC(=O)c2ccccc2Br)c(C)n1CC1CCCO1 (stereo unspecified)	76.7	x	79.7	x	76.5
COc1cc(NS(=O)(=O)c2ccc(NC(=S)NC(=O)c3ccc(F)c(F)c3)cc2)nc(OC)n1	n	x	x	x	x
Cc1nnsc1C(=O)N/N=C/c1c(F)cccc1Cl	n	n	n	n	x
O=C(Nc1nc2ccccc2[nH]1)c1ccc(F)cc1	82.7	n	72.5	91.3	71.8
O=C(/C=C/c1ccc2c(c1)OCO2)c1ccccn1	n	x	n	x	x
O=C(Nc1nccs1)c1cnccn1	n	n	n	n	n
Cc1ccc(C)c(Cn2nc(-c3cc(C)ccc3C)ccc2=O)c1	n	x	x	x	x
Cn1cc(/C=C(\NC(=O)c2ccccc2Cl)C(=O)NCCCn2ccnc2)c2ccccc21	n	x	x	x	x
CN(C)c1ccc(-c2noc(-c3ccccc3O)n2)cc1	n	n	n	58	x
COc1cccc(C(=O)Nc2ccc(NC(=O)C(C)(C)C)cn2)c1	77	n	71	88	73
COc1ccc(NC(=O)c2cc([N+](=O)[O-])ccc2O)cc1	90.7	n	75.0	95.6	76.8
Cc1cc(C(=O)COC(=O)c2cccnc2Cl)c(C)n1CC1CCCO1 (stereo unspecified)	n	n	79.2	96.2	77.1
Cc1cc(C(=O)COc2ccccc2C(N)=O)c(C)n1CC1CCCO1 (stereo unspecified)	n	n	n	n	x
CC(NC(=O)COc1ccc(S(=O)(=O)N2CCOCC2)cc1)c1ccccc1 (stereo unspecified)	n	x	x	x	x
O=[N+]([O-])c1ccc(O)c(C=Nc2ccc3nc(-c4ccccc4)[nH]c3c2)c1	n	n	n	n	x
Cc1nc2cc(NC(=O)Nc3cccc4ccccc34)ccc2n1C	n	n	n	56	n
Cc1ccc(OCc2nnc(SCC(=O)NCc3ccccc3)n2C)cc1	n	n	n	n	n
CCOC(=O)[C@]12CCCC=C1N(Cc1ccco1)C(=O)[C@H](CC(=O)N1CCOCC1)C2	n	x	x	x	x
O=C(Nc1nccs1)c1ccc(-c2ccc(Cl)cc2)o1	80.5	n	59.5	85.4	60.9
COCc1nnc(NC(=O)c2cccs2)s1	n	n	n	n	x
O=C(N/N=C/c1cccc2cccnc12)c1ccccc1O	n	x	n	x	n
Fc1ccccc1-c1nc(-c2ccc(Cl)cc2)no1	n	x	x	x	x
COc1ccc(C(=O)Nn2c(SCC(=O)c3ccc(Cl)cc3)nc3ccccc3c2=O)cc1	n	n	n	n	x
O=C(Nc1nc2ccccc2[nH]1)c1ccccc1F	89.7	n	77.2	95.8	79.3
SMILES	TRAIL sens C8	FLuc stim CS	PPC-1+TRAIL kill	FLuc inhib CS	PPC-1 tox
Cc1ccc(-c2ccc(NC(=O)C3C4C=CC(C4)C3C(=O)O)cc2)o1 (stereo unspecified)	n	n	n	n	n
NS(=O)(=O)c1ccc(CCNC(=O)CSc2nc3ccccc3c(=O)n2CCN2CCOCC2)cc1	n	n	n	n	x
O=C(Nc1nccs1)c1ccc(-c2ccccc2Cl)o1	n	n	n	n	x
CCC1CCCCN1S(=O)(=O)c1ccc(NC(=O)c2nc(S(C)(=O)=O)ncc2Cl)cc1 (stereo unspecified)	92.5	x	x	x	x
CC1CN(C2CCCCC2)C(=S)N(c2ccccc2)C1=O (stereo unspecified)	n	x	x	x	x
CCC(=O)Nc1cnc(NC(=O)c2cccc(F)c2)cc1C	n	n	n	n	n
CC(C)O/C(=N/S(=O)(=O)c1ccc(Cl)cc1)c1ccccc1	n	x	x	x	x
CCN(CC(=O)Nc1ccc(NC(C)=O)cc1)C(=O)c1cccnc1Sc1ccc(C)c(C)c1	n	x	x	x	x
COc1cccc(-c2nnc(N)o2)c1	n	x	n	x	x
c1cncc(-c2nc3cc4ccccc4cc3[nH]2)c1	66.3	n	61.3	81.7	65.6
O=C(/C=C/c1cccs1)c1ccc(N2CCOCC2)cc1	76.2	n	63.5	96.3	65.3
COc1ccccc1CNS(=O)(=O)c1ccc(-c2cnc(C3CC3)o2)cc1	n	x	x	x	x
CC(=O)N1CCN(c2ccccc2NC(=O)COc2ccc(Cl)cc2Cl)CC1	n	n	n	n	n
Cc1cc(N=Nc2ccccc2)cc(C)c1NC(=O)C(F)(F)F	n	x	x	x	x
Cc1ccccc1C(=O)NCCCNC(=O)c1ccccn1	n	x	x	x	x
CC(C)C(NC(=O)Nc1ccccc1)C(=O)Nc1cccc(S(=O)(=O)N(C)C)c1 (stereo unspecified)	n	x	x	x	x
N#C/C(=C\c1ccco1)c1nc2ccccc2s1	n	n	n	68.2	x
NSc1nc(N)c2nc(-c3ccccc3)c(-c3ccccc3)nc2n1	n	n	n	n	x
O=C(Nc1cccc(-c2ccc(N3CCCCC3)nn2)c1)c1ccco1	81	x	x	x	x
CC(C)c1ccc2oc(-c3ccc(N)cc3)nc2c1	80.3	n	68.5	88.5	72.5
CCOC(=O)n1cnc2nc(N)nc(SC)c21	n	x	x	x	x
Nc1cccc(-c2nc3ccccc3[nH]2)c1	n	n	n	n	x
Cc1ccn2cc(-c3ccc4c(c3)NC(=O)CO4)nc2c1	n	n	n	82.7	n
COc1ccc2c(c1)C(CC(C)=O)N(c1ccc(-c3cccs3)cc1)C(c1ccsc1)=C2 (stereo unspecified)	n	x	x	x	x
Cc1ccc(Cl)c(NC(=O)COC(=O)c2nn(C)c(=O)c3ccccc23)c1Cl	n	x	x	x	x
SMILES	TRAIL sens C8	FLuc stim CS	PPC-1+TRAIL kill	FLuc inhib CS	PPC-1 tox
N/C(=N\N=C\c1cccc([N+](=O)[O-])c1)c1nonc1N	n	x	n	x	x
CN1CCN(c2ccc(-c3ccc4ccccc4n3)cc2)CC1	89.9	n	82.0	93.5	76.8
C=CCN(CC=C)S(=O)(=O)c1ccc(NC(=O)COc2ccccc2OC)cc1	n	n	n	n	n
O=C(N/N=C/c1ccc(Cl)c([N+](=O)[O-])c1)c1cc(-c2ccc3c4c(cccc24)CC3)n[nH]1	n	x	n	x	n
COCCN1C(=O)CN(S(C)(=O)=O)CC1(C)C(=O)NCc1ccccc1 (stereo unspecified)	n	x	x	x	x
CCOC(=O)c1cnc2c(-c3ccccc3)cnn2c1C	58.5	n	n	75.4	x
Cc1nc(-c2ccc(NC(=O)C3CCCCC3)cc2)cs1	n	n	n	n	x
CC(=O)Nc1ccc(S(=O)(=O)NC2(C(F)(F)F)C(=O)Nc3c2c(=O)[nH]c(=O)n3C)cc1 (stereo unspecified)	n	n	n	n	x
O=C(CCCc1ccccc1)c1ccc2c(c1)OCCO2	86.6	n	80.3	95.1	83.6
Cc1sc(NC(=O)c2cccs2)nc1-c1ccccc1	n	n	n	n	x
O=c1[nH]c(N/N=C/c2cc3c(cc2[N+](=O)[O-])OCO3)nc2ccccc12	n	x	n	x	x
COc1ccccc1CNC(=O)c1cn(C)c2ccc(S(=O)(=O)N3CCCC3)cc2c1=O	n	n	n	n	x
Cc1ccc(N=Nc2c(C)[nH]n(C(N)=S)c2=O)cc1C	n	n	n	n	x
Cc1nnc(NC(=O)c2sc3ccccc3c2Cl)s1	86.9	n	81.0	96.7	81.0
Nc1nc(F)nc2c1ncn2[C@@H]1O[C@H](CO)[C@@H](O)[C@H]1O	57.5	x	x	x	x
Cc1csc(NC(=O)CCS(=O)(=O)c2ccc(Br)cc2)n1	n	n	n	n	n
COc1ccc(N2CCN(C(=O)COC(=O)c3ccc(-n4nc(C)cc4C)cc3)CC2)cc1	n	x	x	x	x
